What is called inhibition is the change of the read-out against control, counted positive when it falls.

These results are taken from PubChem BioAssay.

The structures appear in SMILES notation. Calls of active or inactive are those of the source.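 The calls were made as follows, unless noted: active = inhibition at or above 50% at 10 µM; inactive = inhibition below 50%.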

Assay [1] in a line: inhibitors of TNFa-induced NFkB p65 translocation, primary screen, imaging, HUVEC, MLSMR starter and 10KST1 sets (AID 438;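 active = inhibition above 20% together with a positive visual image hit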;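 also: compound added about 3h40 before a 20 min TNFalpha stimulation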;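 as to inhibition: signal is the nuclear over cytoplasmic p65 intensity ratio per well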). To be noted: HUVEC TNFa-induced p65 nuclear translocation; cell count: measured here: nuclei count (cytotoxicity indicator), at 2.08 µM; inhibition: at 2 µM, stronger effect = higher value, 0% TNFa-plus-vehicle, 100% no-TNFa wells.
The nature of assay [2]: inhibitors of mutant huntingtin aggregation, primary screen, imaging, exon1htt(103Q)mCFP cells, high-content imaging (AID 483;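 active = visual image review flags a hit and inhibition of aggregation exceeds 20%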;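 also: compound exposure lasted 3 days before fixation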;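 as to nuclei count: percent of the per-plate median nuclei count of sample wells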). Conditions: exon1htt(103Q)mCFP cell line, aggregate imaging, at 2 µM; inhibition of aggregation: stronger effect = higher value; nuclei count: measured here: cell count, toxicity.
A short description of assay [3]: inhibitors of E-selectin induction by TNFa, primary screen, imaging, HUVEC, immunofluorescence, MLSMR starter and 10KST1 sets (AID 487;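 active = visually confirmed hit in the image check and inhibition above 20%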;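 as to inhibition: signal is fraction of cell area covered by stained E-selectin grains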;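 as to nuclei count: 100% = median nuclei count of all wells on the same plate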). Conditions: HUVEC TNFalpha-induced E-selectin immunofluorescence imaging, at 2 µM; inhibition: stronger effect = higher value; nuclei count: measured here: cell number, toxicity.
For assay [4], the target named is Voltage-gated potassium channel subunit beta-2 (Rattus norvegicus) (UniProt P62483). Briefly: KvBeta enzyme negative modulators, primary screen, biochemical, NADPH fluorescence (AID 622;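 active = fluorescence slope higher than the sample average by over 3 SD, cut at about -0.22 in these data, passing the limit was not always enough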;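 also: slope of raw intensity against log time taken from 70 to 1610 s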). To be noted: recombinant KvBeta, 4-cyanobenzaldehyde reduction, at 10 µM, stronger effect = higher value.
Sequence of Voltage-gated potassium channel subunit beta-2 (Rattus norvegicus) (P62483 whole entry, looked up): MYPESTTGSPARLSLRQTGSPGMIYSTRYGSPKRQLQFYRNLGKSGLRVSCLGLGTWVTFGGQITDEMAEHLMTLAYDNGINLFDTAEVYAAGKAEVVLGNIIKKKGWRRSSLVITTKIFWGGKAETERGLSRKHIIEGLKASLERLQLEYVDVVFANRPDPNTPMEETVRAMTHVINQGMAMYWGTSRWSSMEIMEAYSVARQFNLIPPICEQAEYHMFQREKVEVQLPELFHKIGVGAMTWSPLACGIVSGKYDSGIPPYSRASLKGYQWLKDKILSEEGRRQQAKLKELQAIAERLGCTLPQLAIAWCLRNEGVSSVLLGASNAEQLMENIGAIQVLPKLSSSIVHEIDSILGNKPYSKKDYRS
For assay [5] the target is unchanged. In words: KvBeta positive modulators, primary screen, biochemical, NADPH fluorescence (AID 623;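 active = NADPH fluorescence slope more negative than the mean of all samples by about 3 SD, 99.7% confidence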;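 also: fluorescence intensity change per second fitted from 20 to 320 s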). Conditions: Recombinant KvBeta, NADPH fluorescence decrease slope, 10 min; at 10 µM; stronger effect = lower value.
The target of assay [6] is Alpha-2C adrenergic receptor (Homo sapiens) (UniProt P18825). In words: modulators of alpha2C/GIRK thallium flux, primary screen, cell-based, HEK293 alpha2C/GIRK1/2 (AID 624;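 active = fluorescence slope after compound addition differing from the mean of all screened samples at 99.7% confidence, in either direction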;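 also: slope of fluorescence ratio to pre-addition baseline per second over 15 to 24 s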). To be noted: thallium flux BTC fluorescence, at 10 µM, actives lie on both sides.
Sequence of Alpha-2C adrenergic receptor (Homo sapiens) (P18825 whole entry, looked up): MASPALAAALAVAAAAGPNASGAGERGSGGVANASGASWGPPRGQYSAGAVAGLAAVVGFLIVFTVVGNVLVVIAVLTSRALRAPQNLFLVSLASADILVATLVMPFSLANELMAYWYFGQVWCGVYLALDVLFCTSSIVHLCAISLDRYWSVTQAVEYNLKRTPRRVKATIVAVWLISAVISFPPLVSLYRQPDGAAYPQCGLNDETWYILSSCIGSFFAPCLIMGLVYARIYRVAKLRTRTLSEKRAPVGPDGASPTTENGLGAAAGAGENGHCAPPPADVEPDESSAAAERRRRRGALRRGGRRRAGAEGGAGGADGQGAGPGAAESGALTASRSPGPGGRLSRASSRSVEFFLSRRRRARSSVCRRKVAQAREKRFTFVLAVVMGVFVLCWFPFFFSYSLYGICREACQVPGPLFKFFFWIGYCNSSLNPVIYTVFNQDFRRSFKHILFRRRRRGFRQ
Assay [7] can be described thus: inhibitors of larval lipid processing in zebrafish, primary screen, whole organism, PED6 fluorescence, gall bladder and intestine (AID 686;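 active = a full or partial loss of lipid-probe fluorescence in the fish gall bladder, intestine or both, judged by eye; inactive = no fluorescence loss, or compound toxic to the fish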;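 also: larvae 5 to 7 days old with five fish per well; signal comes from phospholipase A2 cleavage of quenched PED6 carried via bile; overnight exposure to compound and PED6 before scoring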). To be noted: Zebrafish larvae PED6 lipid processing, fluorescence scoring; screened at 20 µM (by protocol). Summed up:
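System: live zebrafish larvae aged 5-7 days, whole organism; measure: graded gall bladder and intestinal fluorescence inhibition per well; incubation: overnight exposure; reagent: ingested quenched lipid PED6 at 100 nM; signal: By-eye fluorescence microscopy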

A short description of assay [8]: inhibitors of Sendai virus-induced IRF3 signaling, primary screen, TLR/RLR signaling modifier project, cell-based, Sendai virus stimulus, luciferase, 10K MLSCN set (AID 602276).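 Also: firefly luciferase from ISG56 promoter only with Renilla not read in this screen; 0% = Sendai virus plus DMSO and 100% = medium plus DMSO without virus.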 Conditions: HEK293 RL24 IRF3 luciferase reporter, at 10 µM, stronger effect = higher value. (In general: A reporter such as luciferase makes a cellular process visible.)
A short description of assay [9]: inhibitors of poly I:C-induced TLR3 signaling, primary screen, cell-based, poly I:C stimulus, luciferase, 10K MLSCN set (AID 602277;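 active = inhibition of the reporter signal at or above 50%; inactive = inhibition below 50%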). Conditions: HEK293-TLR3 RL24 IRF3 luciferase reporter, at 10 µM, stronger effect = higher value.

As to `CCOC(=O)c1nnc2ccnn2c1N`, the cell count in assay [1] was 529. In addition, the inhibition in [1] is 6.8% (inactive); in assay [3] it was -120% (inactive); in assay [8] it was 8.28% (inactive); in assay [9] it was 16.2% (inactive). In addition, in [2], the inhibition of aggregation is -6.1% (inactive). Further, the nuclei count in assay [2] came to 108%; in assay [3], 111%. For the same compound, the fluorescence slope in [4] is -0.448 (inactive). Further, in assay [5], the NADPH fluorescence slope was -0.000165 (inactive). The slope in assay [6] was 0.00514 (inactive). Also, the outcome in [7] was inactive.

In the case of `c1cc2c(cc1C1CCCN1)OCCCO2` (stereo not drawn), the cell count in assay [1] was found to be 411. Moreover, the inhibition is -7.9% (inactive) in [1], -44% (inactive) in [3], -9.84% (inactive) in assay [8] and -8.78% (inactive) in [9]. Also, the inhibition of aggregation in [2] was -16.6% (inactive). Further, the nuclei count in [2] and in assay [3] was 116% in each case. The fluorescence slope in [4] is -0.418 (inactive). The NADPH fluorescence slope in assay [5] is 1.8e-05 (inactive). The slope in [6] was 0.00434 (inactive). In addition, the compound was classed as inactive in assay [7].

As to `Cc1ccc(-n2c(C)cc3c2CCCC3=O)cc1`, the cell count in assay [1] came to 313. Also, the inhibition in assay [1] was 2.4% (inactive); in assay [3], -29.8% (inactive); in assay [8], 5.45% (inactive); in [9], 8.48% (inactive). Moreover, the inhibition of aggregation in assay [2] was -9.3% (inactive). The values for the nuclei count in assay [2] and in [3] were 88.9% and 118%, respectively. Also, the fluorescence slope in [4] is -0.366 (inactive). Moreover, in [5], the NADPH fluorescence slope was -7.7e-05 (inactive). The slope in assay [6] is 0.00516 (inactive). Moreover, the call in assay [7] was inactive.

Take `Cc1cc(C)nc(SCc2nnc(SCC(=O)Nc3ncc(C)s3)n2Cc2ccco2)n1`: the cell count in [1] came out at 422. Also, the inhibition in [1] was 3% (inactive); in [3], -23.5% (inactive); in assay [8], 8.75% (inactive); in assay [9] it was 11.7% (inactive). Besides, the inhibition of aggregation in [2] is 7.1% (inactive). Besides, the results for the nuclei count in assay [2] and in [3] were 98.6% and 103%, respectively. The fluorescence slope in assay [4] is -0.353 (inactive). The NADPH fluorescence slope in [5] is -6.9e-05 (inactive). The slope in assay [6] was 0.00544 (inactive). Moreover, in assay [7], the call was inactive.

Regarding `CCCNC(=O)N1CCN(S(=O)(=O)c2ccc(C)c(C)c2)CC1`, the cell count in assay [1] is 412. The inhibition in [1] is -0.4% (inactive); in [3] it was -28.8% (inactive); in assay [8] it was -6.27% (inactive); in assay [9], -8.98% (inactive). In [2], the inhibition of aggregation is -16.1% (inactive). Moreover, the nuclei count turned out to be 105% in [2] and 103% in assay [3]. In addition, the fluorescence slope in assay [4] was -0.486 (inactive). Also, the NADPH fluorescence slope in assay [5] was -5.4e-05 (inactive). Besides, in [6], the slope is 0.00557 (inactive). Besides, the result in [7] was inactive.

Take `Cc1ccc(CN2CCN(C(=O)C3CCC3)CC2)cc1`: in assay [1], the cell count is 361. The inhibition in assay [1] is 3.3% (inactive); in assay [3], -20.6% (inactive); in assay [8], 15.1% (inactive); in assay [9], 6.88% (inactive). In addition, the inhibition of aggregation in assay [2] is 23.3% (inactive). The nuclei count in [2] was found to be 94.3%; in [3], 104%. Further, in assay [4], the fluorescence slope is -0.447 (inactive). Besides, the NADPH fluorescence slope in assay [5] is -2.3e-05 (inactive). Also, the slope in [6] is 0.00503 (inactive). The outcome in [7] is “inactive; toxic”.

Regarding `Cc1cccc(NC(=O)CCCCCN2C(=O)c3ccccc3C2=O)n1`, the cell count in assay [1] amounted to 495. For the same compound, the inhibition was -4.8% (inactive) in [1], -68.6% (inactive) in [3], 15.6% (inactive) in [8] and 15.2% (inactive) in assay [9]. For the same compound, in [2], the inhibition of aggregation was -19.8% (inactive). In addition, the nuclei count is 103% in [2] and 167% in assay [3]. Further, the fluorescence slope in assay [4] is -0.44 (inactive). In addition, the NADPH fluorescence slope in [5] is -6.5e-05 (inactive). In addition, the slope in assay [6] is 0.00404 (inactive). Also, in assay [7], the compound was called inactive.

Turning to `CCC(=O)Nc1nn(C)c2nc3c(C)cccc3cc12`, the cell count in assay [1] stood at 724. For the same compound, the inhibition in assay [1] was -9% (inactive); in assay [3], -53.9% (inactive); in assay [8], -2.08% (inactive); in assay [9], -4.15% (inactive). Also, the inhibition of aggregation in assay [2] is 27.6% (inactive). In addition, the nuclei count in [2] stood at 87.7%; in [3] it was 102%. Moreover, the fluorescence slope in assay [4] is -0.281 (inactive). For the same compound, the NADPH fluorescence slope in assay [5] was -6.4e-06 (inactive). Besides, the slope in [6] was 0.00513 (inactive). For the same compound, the compound was classed as inactive in assay [7].

Take `CC(C)C(CO)NC(=O)CC(=O)NC(CO)C(C)C` (stereo not drawn): in [1], the cell count stood at 627. Moreover, the inhibition is -5.6% (inactive) in assay [1], 48.7% (inactive) in [3], 9.94% (inactive) in assay [8] and 12.2% (inactive) in [9]. For the same compound, in [2], the inhibition of aggregation was 4.9% (inactive). The values for the nuclei count in [2] and in assay [3] were 82.3% and 35.5%, respectively. In assay [4], the fluorescence slope is -0.392 (inactive). For the same compound, the NADPH fluorescence slope in assay [5] is -5.1e-05 (inactive). Moreover, the slope in [6] is 0.00488 (inactive). Further, in assay [7], the call was inactive.

With `Nc1cc(N)nc(SCc2ccccc2)n1`, the cell count in assay [1] turned out to be 371. In addition, the inhibition was 1.1% (inactive) in [1], -26.1% (inactive) in assay [3], -47.8% (inactive) in assay [8] and -101% (inactive) in [9]. Besides, the inhibition of aggregation in assay [2] is 6.6% (inactive). The nuclei count in [2] was 103%; in assay [3], 108%. For the same compound, the fluorescence slope in assay [4] was -0.499 (inactive). In assay [5], the NADPH fluorescence slope was 1.3e-05 (inactive). Further, in [6], the slope was 0.00402 (inactive). For the same compound, in assay [7], the outcome was inactive.

For `CC1(C)CC(=O)C2=C(C1)Nc1ccccc1N=C2`, in assay [1], the cell count is 759. The inhibition in assay [1] was -6.9% (inactive); in assay [3], 40.8% (inactive); in assay [8], -4.26% (inactive); in assay [9], -38.2% (inactive). Also, the inhibition of aggregation in assay [2] was 11.9% (inactive). Also, the results for the nuclei count in [2] and in [3] were 104% and 94.5%, respectively. In addition, the fluorescence slope in assay [4] was -0.483 (inactive). In assay [5], the NADPH fluorescence slope was -5.6e-05 (inactive). Besides, the slope in assay [6] is 0.00436 (inactive). For the same compound, the result in [7] was inactive.

`Cn1cnnc1Sc1nc2c(c(=O)n(C)c(=O)n2C)n1Cc1ccccc1Cl`: the cell count in assay [1] came to 376. Further, the inhibition in assay [1] is 7.7% (inactive); in assay [3], -73.3% (inactive); in assay [8] it was 15.5% (inactive); in assay [9], 21.9% (inactive). In assay [2], the inhibition of aggregation is -1.6% (inactive). Besides, the figures for the nuclei count in [2] and in assay [3] were 106% and 123%, respectively. The fluorescence slope in assay [4] is -0.426 (inactive). Further, the NADPH fluorescence slope in [5] was -3.9e-05 (inactive). For the same compound, the slope in assay [6] is 0.005 (inactive). Besides, the result in [7] was inactive.

Regarding `O=C(O)CCc1ccc(-c2ccc(F)cc2)n1CCC(=O)O`, the cell count in [1] was 422. Further, the inhibition in assay [1] is 1.8% (inactive); in [3], -140% (inactive); in [8] it was 15.3% (inactive); in assay [9] it was 19.9% (inactive). Besides, in [2], the inhibition of aggregation was -12.9% (inactive). In addition, the nuclei count was determined as 118% in assay [2] and 120% in assay [3]. In addition, the fluorescence slope in [4] was -0.427 (inactive). Moreover, the NADPH fluorescence slope in [5] was -5.7e-05 (inactive). Moreover, the slope in assay [6] is 0.00497 (inactive). For the same compound, the outcome in [7] was “inactive; toxic”.

Take `O=C(c1cccc2c1C(=O)N(Cc1cccnc1)C2)N1CCN(c2ccccc2)CC1`: in assay [1], the cell count worked out at 941. Also, the inhibition in assay [1] was 9.3% (inactive); in assay [3], -104% (inactive); in [8], 13.7% (inactive); in [9], 9.9% (inactive). Further, the inhibition of aggregation in [2] is -5.7% (inactive). For the same compound, the nuclei count in assay [2] is 103%; in assay [3], 135%. In [4], the fluorescence slope is -0.365 (inactive). In assay [5], the NADPH fluorescence slope was -6e-05 (inactive). Moreover, in assay [6], the slope is 0.00499 (inactive). In addition, in assay [7], the call was inactive.
